Assay results: ChEMBL document CHEMBL1150419, “Structure-activity relationships of a peptide inhibitor of the human FcRn:human IgG interaction” (Bioorg Med Chem, 2008)
Bridge positions count the residues as written; N and C are the ends. Peptide text beside a SMILES is read from it.

Key:
[1] = target: T1, IgG receptor FcRn large subunit p51 (Homo sapiens, UniProt P55899); assay: Binding affinity to human FcRn at pH 6 by surface plasmon resonance assay
Outline: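 Soluble human FcRn coupled to the dextran surface of a CM5 chip; peptide dilutions flowed over the chip. The equilibrium response at each dilution was plotted against concentration and fitted to a steady-state affinity model to give Kd.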

[2] = target: T1, IgG receptor FcRn large subunit p51; assay: Inhibition of human IgG binding to soluble human FcRn by ELISA
Outline: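 Biotinylated soluble human FcRn immobilized on neutravidin plates, incubated with hIgG (3 nM, constant) and peptide at varying concentrations for 2 h at 37 °C. After washing, bound hIgG detected with peroxidase-conjugated hIgG-specific Fab fragments.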

T1 sequence (P55899 whole entry): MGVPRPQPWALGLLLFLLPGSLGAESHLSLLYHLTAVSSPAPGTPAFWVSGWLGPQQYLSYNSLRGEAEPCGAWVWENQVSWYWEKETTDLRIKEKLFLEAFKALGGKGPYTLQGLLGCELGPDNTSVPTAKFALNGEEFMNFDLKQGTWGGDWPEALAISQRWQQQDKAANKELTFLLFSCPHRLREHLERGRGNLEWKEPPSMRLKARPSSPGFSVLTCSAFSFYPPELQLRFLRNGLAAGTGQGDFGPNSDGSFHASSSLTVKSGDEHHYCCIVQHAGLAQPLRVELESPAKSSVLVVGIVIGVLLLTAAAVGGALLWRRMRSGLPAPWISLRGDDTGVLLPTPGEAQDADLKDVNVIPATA

| Structure (SMILES) | Kd [1] [µM] | IC50 [2] [µM] |
| --- | --- | --- |
| CC(C)C[C@H](NC(=O)CNC(=O)CNC(=O)[C@H](Cc1ccccc1)NC(=O)[C@H](Cc1cnc[nH]1)NC(=O)CNC(=O)[C@@H](NC(=O)[C@H](CS)NC(=O)[C@@H](N)Cc1ccccc1)[C@@H](C)O)C(=O)N[C@@H](Cc1ccc(O)cc1)C(=O)N1CCC[C@H]1C(=O)N[C@@H](CS)C(=O)N[C@@H](CC(N)=O)C(=O)NCC(=O)N1CCC[C@H]1C(=O)O | 11 | 67 |
| Cc1ccccc1C[C@H](NC(=O)[C@H](Cc1cnc[nH]1)NC(=O)CNC(=O)[C@@H](NC(=O)[C@@H](NC(=O)[C@H](Cc1ccccc1)NC(=O)[C@H](CCCNC(=N)N)NC(=O)[C@@H](N)CCC(N)=O)C(C)(C)S)[C@@H](C)O)C(=O)NCC(=O)NCC(=O)N[C@@H](CC(C)C)C(=O)N[C@@H](Cc1ccc(O)cc1)C(=O)N1CCC[C@H]1C(=O)N[C@@H](CS)C(=O)N[C@@H](CC(N)=O)C(=O)NCC(=O)N1CCC[C@H]1C(=O)O | 0.2 | 1 |
| CC(C)C[C@H](NC(=O)[C@@H](C)NC(=O)[C@@H](C)NC(=O)[C@H](Cc1ccccc1)NC(=O)[C@H](Cc1cnc[nH]1)NC(=O)CNC(=O)[C@@H](NC(=O)[C@H](CS)NC(=O)[C@H](Cc1ccccc1)NC(=O)[C@H](CCCN=C(N)N)NC(=O)[C@@H](N)CCC(N)=O)[C@@H](C)O)C(=O)N[C@@H](Cc1ccc(O)cc1)C(=O)N1CCC[C@H]1C(=O)N[C@@H](CS)C(=O)N[C@@H](CC(N)=O)C(=O)NCC(=O)N1CCC[C@H]1C(=O)O | 22 | 69 |
| CC(C)C[C@H](NC(=O)CNC(=O)CNC(=O)[C@H](Cc1ccccc1)NC(=O)[C@H](Cc1cnc[nH]1)NC(=O)CNC(=O)[C@@H](NC(=O)[C@H](CCC(=O)O)NC(=O)[C@H](Cc1ccccc1)NC(=O)[C@H](CCCNC(=N)N)NC(=O)[C@@H](N)CCC(N)=O)[C@@H](C)O)C(=O)N[C@@H](Cc1ccc(O)cc1)C(=O)N1CCC[C@H]1C(=O)N[C@@H](CN)C(=O)N[C@@H](CC(N)=O)C(=O)NCC(=O)N1CCC[C@H]1C(=O)O | 9.6 | 71 |
| CC(C)C[C@H](NC(=O)CNC(=O)CNC(=O)[C@H](Cc1ccccc1)NC(=O)[C@H](Cc1cnc[nH]1)NC(=O)CNC(=O)[C@@H](NC(=O)[C@@H](NC(=O)[C@H](Cc1ccccc1)NC(=O)[C@H](CCCN=C(N)N)NC(=O)[C@@H](N)CCC(N)=O)C(C)(C)S)[C@@H](C)O)C(=O)N[C@@H](Cc1ccc(N)cc1)C(=O)N1CCC[C@H]1C(=O)N[C@@H](CS)C(=O)N[C@@H](CC(N)=O)C(=O)NCC(=O)N1CCC[C@H]1C(=O)O | 34 | 110 |
| CC(C)C[C@H](NC(=O)CN1CC[C@@H](NC(=O)[C@H](Cc2ccccc2)NC(=O)[C@H](Cc2cnc[nH]2)NC(=O)CNC(=O)[C@@H](NC(=O)[C@@H](NC(=O)[C@H](Cc2ccccc2)NC(=O)[C@@H](N)CCCN=C(N)N)C(C)(C)S)[C@@H](C)O)C1=O)C(=O)N[C@@H](Cc1ccc(O)cc1)C(=O)N1CCC[C@H]1C(=O)N[C@@H](CS)C(=O)O | 0.28 | 2.3 |
| CC(C)C[C@H](NC(=O)CN1CCCC[C@@H](NC(=O)[C@H](Cc2ccccc2)NC(=O)[C@H](Cc2cnc[nH]2)NC(=O)CNC(=O)[C@@H](NC(=O)[C@H](NC(=O)[C@H](Cc2ccccc2)NC(=O)[C@@H](N)CCCNC(=N)N)C(C)(C)S)[C@@H](C)O)C1=O)C(=O)N[C@@H](Cc1ccc(O)cc1)C(=O)N1CCC[C@H]1C(=O)N[C@@H](CS)C(=O)O | 0.103 | 0.64 |
| CC(C)C[C@H](NC(=O)CNC(=O)CNC(=O)[C@@H](NC(=O)[C@H](Cc1cnc[nH]1)NC(=O)CNC(=O)[C@@H](NC(=O)[C@@H](NC(=O)[C@H](Cc1ccccc1)NC(=O)[C@H](CCCN=C(N)N)NC(=O)[C@@H](N)CCC(N)=O)C(C)(C)S)[C@@H](C)O)c1ccccc1)C(=O)N[C@@H](Cc1ccc(O)cc1)C(=O)N1CCC[C@H]1C(=O)N[C@@H](CS)C(=O)N[C@@H](CC(N)=O)C(=O)NCC(=O)N1CCC[C@H]1C(=O)O | > 250 | > 125 |
| CC(C)C[C@H](NC(=O)CNC(=O)CNC(=O)[C@H](Cc1ccccc1)NC(=O)[C@H](Cc1cnc[nH]1)NC(=O)CNC(=O)[C@@H](NC(=O)[C@H](CCC(=O)O)NC(=O)[C@H](Cc1ccccc1)NC(=O)[C@H](CCCN=C(N)N)NC(=O)[C@@H](N)CCC(N)=O)[C@@H](C)O)C(=O)N[C@@H](Cc1ccc(O)cc1)C(=O)N1CCC[C@H]1C(=O)N[C@@H](CCCN)C(=O)N[C@@H](CC(N)=O)C(=O)NCC(=O)N1CCC[C@H]1C(=O)O | 15 | 80 |
| CC(C)C[C@H](NC(=O)[C@H](Cc1ccc(O)cc1)NC(=O)[C@@H]1CSSC[C@H](NC(=O)[C@H](Cc2ccccc2)NC(=O)[C@H](CO)NC(=O)[C@@H](N)CC(N)=O)C(=O)N[C@@H](CCCN=C(N)N)C(=O)NCC(=O)N[C@@H](CCCN=C(N)N)C(=O)N2CCC[C@H]2C(=O)NCC(=O)N[C@@H](Cc2cnc[nH]2)C(=O)N[C@@H](Cc2ccccc2)C(=O)NCC(=O)NCC(=O)N1)C(=O)N[C@@H](Cc1ccccc1)C(=O)O (H-NSFCRGRPGHFGGCYLF-OH; disulfide 4-14) | 9.4 | 33 |
| CC(C)C[C@H](NC(=O)CNC(=O)CNC(=O)[C@H](Cc1ccccc1)NC(=O)[C@H](Cc1cnc[nH]1)NC(=O)CNC(=O)[C@H](C)NC(=O)[C@H](CS)NC(=O)[C@H](Cc1ccccc1)NC(=O)[C@H](CCCN=C(N)N)NC(=O)[C@@H](N)CCC(N)=O)C(=O)N[C@@H](Cc1ccc(O)cc1)C(=O)N1CCC[C@H]1C(=O)N[C@@H](CS)C(=O)N[C@@H](CC(N)=O)C(=O)NCC(=O)N1CCC[C@H]1C(=O)O (H-QRFCAGHFGGLYPCNGP-OH) | 4.9 | 30 |
| CC(C)C[C@H](NC(=O)CNC(=O)CNC(=O)[C@H](Cc1ccccc1)NC(=O)[C@H](Cc1cnc[nH]1)NC(=O)CNC(=O)[C@@H](NC(=O)[C@@H](NC(=O)[C@H](Cc1ccccc1)NC(=O)[C@H](CCCN=C(N)N)NC(=O)[C@@H](N)CCC(N)=O)C(C)(C)S)[C@@H](C)O)C(=O)N[C@@H](Cc1ccc(O)cc1)C(=O)N1CCC[C@H]1C(=O)N[C@H](C(=O)N[C@@H](CC(N)=O)C(=O)NCC(=O)N1CCC[C@H]1C(=O)O)C(C)(C)S | 0.37 | 2 |
| CC(C)C[C@H](NC(=O)[C@@H](C)NC(=O)CNC(=O)[C@H](Cc1ccccc1)NC(=O)[C@H](Cc1cnc[nH]1)NC(=O)CNC(=O)[C@@H](NC(=O)[C@@H](NC(=O)[C@H](Cc1ccccc1)NC(=O)[C@H](CCCN=C(N)N)NC(=O)[C@@H](N)CCC(N)=O)C(C)(C)S)[C@@H](C)O)C(=O)N[C@@H](Cc1ccc(O)cc1)C(=O)N1CCC[C@H]1C(=O)N[C@@H](CS)C(=O)N[C@@H](CC(N)=O)C(=O)NCC(=O)N1CCC[C@H]1C(=O)O | 0.48 | 2 |
| CC(C)C[C@H](NC(=O)CNC(=O)CNC(=O)[C@H](Cc1ccccc1)NC(=O)[C@H](Cc1cnc[nH]1)NC(=O)CNC(=O)[C@@H](NC(=O)[C@@H](N)CS)[C@@H](C)O)C(=O)N[C@@H](Cc1ccc(O)cc1)C(=O)N1CCC[C@H]1C(=O)N[C@@H](CS)C(=O)N[C@@H](CC(N)=O)C(=O)NCC(=O)N1CCC[C@H]1C(=O)O (H-CTGHFGGLYPCNGP-OH) | 34 | 239 |
| CC(C)C[C@H](NC(=O)CNC(=O)CNC(=O)[C@H](Cc1ccccc1)NC(=O)[C@H](Cc1cnc[nH]1)NC(=O)CNC(=O)[C@@H](NC(=O)[C@@H](NC(=O)[C@H](Cc1ccccc1)NC(=O)[C@H](CCCNC(=N)N)NC(=O)[C@@H](N)CCC(N)=O)C(C)(C)S)[C@@H](C)O)C(=O)N[C@@H](Cc1cccnc1)C(=O)N1CCC[C@H]1C(=O)N[C@@H](CS)C(=O)N[C@@H](CC(N)=O)C(=O)NCC(=O)N1CCC[C@H]1C(=O)O | 34 | 92 |
| CC(C)C[C@H](NC(=O)CNC(=O)CNC(=O)[C@H](CCc1ccccc1)NC(=O)[C@H](Cc1cnc[nH]1)NC(=O)CNC(=O)[C@@H](NC(=O)[C@@H](NC(=O)[C@H](Cc1ccccc1)NC(=O)[C@H](CCCNC(=N)N)NC(=O)[C@@H](N)CCC(N)=O)C(C)(C)S)[C@@H](C)O)C(=O)N[C@@H](Cc1ccc(O)cc1)C(=O)N1CCC[C@H]1C(=O)N[C@@H](CS)C(=O)N[C@@H](CC(N)=O)C(=O)NCC(=O)N1CCC[C@H]1C(=O)O | 7.8 | 80 |
| CC(C)C[C@H](NC(=O)CNC(=O)CNC(=O)[C@H](Cc1ccccc1)NC(=O)[C@H](Cc1cnc[nH]1)NC(=O)CNC(=O)[C@@H](NC(=O)[C@H](CS)NC(=O)[C@H](Cc1ccccc1)NC(=O)[C@@H](N)CCCN=C(N)N)[C@@H](C)O)C(=O)N[C@@H](Cc1ccc(O)cc1)C(=O)N1CCC[C@H]1C(=O)N[C@@H](CS)C(=O)O | 10 | 87 |
| CC(C)C[C@H](NC(=O)[C@H]1CCCN1C(=O)[C@@H](Cc1ccccc1)NC(=O)[C@H](Cc1ccccc1)NC(=O)[C@H](Cc1cnc[nH]1)NC(=O)CNC(=O)[C@@H](NC(=O)[C@@H](NC(=O)[C@H](Cc1ccccc1)NC(=O)[C@H](CCCN=C(N)N)NC(=O)[C@@H](N)CCC(N)=O)C(C)(C)S)[C@@H](C)O)C(=O)N[C@@H](Cc1ccc(O)cc1)C(=O)N1CCC[C@H]1C(=O)N[C@@H](CS)C(=O)N[C@@H](CC(N)=O)C(=O)NCC(=O)N1CCC[C@H]1C(=O)O | 0.72 | 5.9 |
| CC(C)C[C@H](NC(=O)CN(C)C(=O)CNC(=O)[C@H](Cc1ccccc1)NC(=O)[C@H](Cc1cnc[nH]1)NC(=O)CNC(=O)[C@@H](NC(=O)[C@@H](NC(=O)[C@H](Cc1ccccc1)NC(=O)[C@@H](N)CCCNC(=N)N)C(C)(C)S)[C@@H](C)O)C(=O)N[C@@H](Cc1ccc(O)cc1)C(=O)N1CCC[C@H]1C(=O)N[C@@H](CS)C(=O)O | 0.058 | 1 |
| CC(C)C[C@H](NC(=O)C(C)(C)NC(=O)CNC(=O)[C@H](Cc1ccccc1)NC(=O)[C@H](Cc1cnc[nH]1)NC(=O)CNC(=O)[C@@H](NC(=O)[C@@H](NC(=O)[C@H](Cc1ccccc1)NC(=O)[C@H](CCCNC(=N)N)NC(=O)[C@@H](N)CCC(N)=O)C(C)(C)S)[C@@H](C)O)C(=O)N[C@@H](Cc1ccc(O)cc1)C(=O)N1CCC[C@H]1C(=O)N[C@@H](CS)C(=O)N[C@@H](CC(N)=O)C(=O)NCC(=O)N1CCC[C@H]1C(=O)O | 0.48 | 2.4 |
